This is an account of results in PubChem BioAssay.

Activity calls are given as the source filed them.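 How the source made its calls, unless noted: active means viability at or below 10% of carrier control in both of two separate runs; inconclusive means viability at or below 10% in only one of the two runs; inactive means the rest.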

A short description of test [1]: Her2 expression decrease, cell viability multiplex – SKBR3 breast tumor cells, AlphaScreen, ATP viability, primary screen (AID 461;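 active means Her2 level under about 52% in both replicate screens, with viability over 70% of control, limit read from the data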;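 on Her2 level: lower value means less Her2 protein in the cells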;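 on viability: percent of carrier control wells set as 100% viability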). The following applies: SKBR3 Her2 protein level, 18-24 h, measured here: SKBR3 viability, ATP luminescence, at 10 µM. (In general: In Alpha technology, singlet oxygen from a donor bead excites a nearby acceptor bead.)
In test [2] the target is Receptor tyrosine-protein kinase erbB-2 (Homo sapiens) (UniProt P04626). The test is described as above. To be noted: 18-24 h, at 10 µM, stronger effect = lower value.
Chain of Receptor tyrosine-protein kinase erbB-2 (Homo sapiens) (P04626 whole entry, looked up): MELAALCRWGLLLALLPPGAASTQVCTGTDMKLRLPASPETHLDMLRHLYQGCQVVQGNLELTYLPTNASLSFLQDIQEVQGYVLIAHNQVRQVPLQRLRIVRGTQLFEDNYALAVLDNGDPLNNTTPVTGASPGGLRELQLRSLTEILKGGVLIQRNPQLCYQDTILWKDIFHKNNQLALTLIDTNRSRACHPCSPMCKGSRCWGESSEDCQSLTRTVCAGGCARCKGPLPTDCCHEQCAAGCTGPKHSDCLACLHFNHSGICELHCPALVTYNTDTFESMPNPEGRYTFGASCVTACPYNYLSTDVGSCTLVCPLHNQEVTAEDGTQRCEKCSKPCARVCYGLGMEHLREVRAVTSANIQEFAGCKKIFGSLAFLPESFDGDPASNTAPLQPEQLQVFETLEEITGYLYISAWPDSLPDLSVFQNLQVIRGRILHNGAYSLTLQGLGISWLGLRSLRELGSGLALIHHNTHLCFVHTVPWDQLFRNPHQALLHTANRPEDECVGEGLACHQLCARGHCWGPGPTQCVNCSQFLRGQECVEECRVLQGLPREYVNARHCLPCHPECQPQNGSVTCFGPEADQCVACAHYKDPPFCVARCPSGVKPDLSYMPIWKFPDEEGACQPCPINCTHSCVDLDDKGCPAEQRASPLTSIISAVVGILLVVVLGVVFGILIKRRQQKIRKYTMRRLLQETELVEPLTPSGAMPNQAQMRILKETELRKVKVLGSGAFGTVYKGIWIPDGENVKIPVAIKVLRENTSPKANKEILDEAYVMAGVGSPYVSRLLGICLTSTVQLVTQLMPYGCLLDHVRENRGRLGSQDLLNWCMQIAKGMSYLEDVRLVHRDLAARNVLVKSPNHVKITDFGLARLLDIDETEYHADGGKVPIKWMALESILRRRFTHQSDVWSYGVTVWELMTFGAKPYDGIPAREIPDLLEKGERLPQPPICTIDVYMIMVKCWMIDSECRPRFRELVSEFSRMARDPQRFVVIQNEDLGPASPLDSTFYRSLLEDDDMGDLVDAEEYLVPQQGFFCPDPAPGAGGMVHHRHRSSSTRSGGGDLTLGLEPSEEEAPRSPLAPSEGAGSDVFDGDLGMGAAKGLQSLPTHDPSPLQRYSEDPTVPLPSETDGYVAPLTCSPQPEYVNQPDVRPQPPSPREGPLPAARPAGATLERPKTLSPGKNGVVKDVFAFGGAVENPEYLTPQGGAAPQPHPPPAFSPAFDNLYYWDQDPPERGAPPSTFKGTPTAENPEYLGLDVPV
Test [3] in a line: reduced viability of SK-BR-3 breast cancer cells – cell-based, 24 h, human, pilot screen (AID 572).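 Further: compound exposure lasted between 18 and 24 h rather than exactly 24 h; 100% = carrier-treated control wells.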 To be noted: SK-BR-3 viability, CellTiter-Glo luminescence, at 10 µM, stronger effect = lower value. Background: ATP-based viability assays read luminescence as a measure of living cells.
A short description of test [4]: HUVEC growth inhibition – cell-based, human, primary screen (AID 575;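 active means viability at or below 30% in both replicate assays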;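 further: 100% = median of untreated cell wells with 0.1% DMSO on each plate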). The following applies: HUVEC proliferation, CellTiter-Glo luminescence, 72 h; at 10 µM; stronger effect = lower value. In short, it runs like this: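 Test system: primary human umbilical vein endothelial cells; medium: endothelial basal medium with 2% FBS plus growth supplements; dosing: 10 µM compound only; times: 72 h treatment at 37 °C; signal: CTG luminescence; read-out: % viability relative to median vehicle-well signal on each plate; control set: vehicle and MePR control wells; plate: 384-well, collagen-coated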

The nature of test [5]: H69AR cell proliferation blockers – human, duplicate replicates, primary screen (AID 580;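 active means viability at or under a set limit in both replicates, limit being median viability minus 3 SD, cut at about 48% in these data, passing the limit was not always enough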;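 further: 100% = mean luminescence of untreated wells and 0% = no signal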). To be noted: H69AR lung tumor cells viability, ATP luminescence, 72 h; at 10 µM; stronger effect = lower value.
The nature of test [6]: MRP1 drug-resistance reversers in H69AR cells – cell-based, doxorubicin co-treatment, pilot screen (AID 601;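 active means viability loss from added drug above about 55%, and viability with drug at most 40%, in both replicates, limit read from the data, passing the limit was not always enough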). To be noted: CellTiter-Glo, 72 h, at 10 µM; for differential viability (reversal): stronger effect = higher value.
The nature of test [7]: yeast transport mutant growth inhibition pilot in 384-well plates, post-Golgi transport modulator project (AID 636; in the data active means inhibition above about 31%). To be noted: absorbance 615 nm, about 18 h, stronger effect = higher value.
Test [8] can be described thus: growth suppression of yeast trafficking mutant, preliminary HTS, modulators of trafficking downstream of Golgi apparatus project, 1536-format plate, OD 615 nm (AID 637; in the data active means inhibition above about 30%). The following applies: yeast transport mutant growth, absorbance 615 nm, 18 h; stronger effect = higher value.
Setting [9] is: H69AR cells + 2 uM doxorubicin, measured here: viability with 2 uM doxorubicin, stronger effect = lower value.
Where [10] appears, read: H69AR cells, compound alone cytotoxicity.

The term viability denotes a read-out of living cells in per cent, often relative to untreated cells. The inhibition is the drop in the measured response relative to a control, in per cent. Turning to `CCN1CCN(C(c2ccc(F)cc2)c2nnnn2Cc2cccs2)CC1` (stereo not given), the viability is 83% in test [1]; 83% (inactive) in test [3]; 89.4% (inactive) in test [4]; 94.9% (inactive) in test [5]; 86.4% in test [6] (setting [9]); 94.9% in test [6] (setting [10]). Further, in test [2], the Her2 level is 105% (inactive). The differential viability (reversal) in test [6] (H69AR cells + 2 uM doxorubicin) is 8.46% (inactive). In addition, the inhibition is -1.15% (inactive) in test [7] and -0.17% (inactive) in test [8].

Consider `CN1CCCN(C(=O)c2cc(=O)[nH]c3ccccc23)c2nc3ccccc3nc21`, for which the viability was 114% in test [1]; 114% (inactive) in test [3]; 84.2% (inactive) in test [4]; 79.9% (inactive) in test [5]; 79.3% in test [6] (setting [9]); 79.9% in test [6] (setting [10]). Also, the Her2 level in test [2] is 90% (inactive). Also, in test [6] (H69AR cells + 2 uM doxorubicin), the differential viability (reversal) was 0.575% (inactive). Also, the results for the inhibition in test [7] and in test [8] were -4.93% (inactive) and -2.79% (inactive), respectively.

In the case of `O=C(c1ccc(-c2ccccc2)cc1)N1CCN(c2ncccn2)CC1`, the viability in test [1] is 91%; in test [3] it was 91% (inactive); in test [4], 94.6% (inactive); in test [5], 103% (inactive); in test [6] (setting [9]), 90.5%; in test [6] (setting [10]), 103%. In addition, the Her2 level in test [2] is 96.5% (inactive). Further, in test [6] (H69AR cells + 2 uM doxorubicin), the differential viability (reversal) is 12.7% (inactive). Also, the inhibition in test [7] is -9.32% (inactive); in test [8], 6.39% (inactive).

On to `CC(=O)c1ccc(-c2nc3ccccc3n2C)o1`, for which the viability is 104% in test [1]; 104% (inactive) in test [3]; 96.7% (inactive) in test [4]; 72.7% (inactive) in test [5]; 69.6% in test [6] (setting [9]); 72.7% in test [6] (setting [10]). Also, in test [2], the Her2 level is 81% (inactive). The differential viability (reversal) in test [6] (H69AR cells + 2 uM doxorubicin) was 3.04% (inactive). Moreover, the inhibition in test [7] is -6.8% (inactive); in test [8], -1.9% (inactive).

Take `O=C(CN1CCCCCC1)OCCN=C1NS(=O)(=O)c2ccccc21`: the viability in test [1] was 108%; in test [3], 108% (inactive); in test [4], 88.1% (inactive); in test [5], 113% (inactive); in test [6] (setting [9]), 89.8%; in test [6] (setting [10]) it was 113%. Also, the Her2 level in test [2] is 96.5% (inactive). Also, the differential viability (reversal) in test [6] (H69AR cells + 2 uM doxorubicin) was 22.9% (inactive). Moreover, the inhibition is -2.21% (inactive) in test [7] and -6.51% (inactive) in test [8].

For `O=C(c1cnn2c(C(F)F)cc(C3CC3)nc12)N1CCOCC1`, the viability in test [1] is 104%; in test [3], 104% (inactive); in test [4] it was 107% (inactive); in test [5] it was 113% (inactive); in test [6] (setting [9]), 93.5%; in test [6] (setting [10]) it was 113%. Moreover, in test [2], the Her2 level was 102% (inactive). In addition, the differential viability (reversal) in test [6] (H69AR cells + 2 uM doxorubicin) was 19.2% (inactive). For the same molecule, the inhibition in test [7] is -3.29% (inactive); in test [8] it was -10.2% (inactive).

With `Cc1cc(C)cc(NC(=O)C2CCCN(c3nccc(C)n3)C2)c1` (stereo not given), the viability was 85% in test [1]; 85% (inactive) in test [3]; 84% (inactive) in test [4]; 104% (inactive) in test [5]; 91.1% in test [6] (setting [9]); 104% in test [6] (setting [10]). Also, in test [2], the Her2 level was 101% (inactive). The differential viability (reversal) in test [6] (H69AR cells + 2 uM doxorubicin) was 12.9% (inactive). The inhibition in test [7] was 0.91% (inactive); in test [8] it was -5.25% (inactive).

For `CCN(CC(=O)Nc1ccc(S(N)(=O)=O)cc1)S(=O)(=O)c1cc(C)ccc1OC`, the viability was 76.5% in test [1]; 76.5% (inactive) in test [3]; 109% (inactive) in test [4]; 114% (inactive) in test [5]; 99.2% in test [6] (setting [9]); 114% in test [6] (setting [10]). Further, in test [2], the Her2 level is 105% (inactive). Moreover, the differential viability (reversal) in test [6] (H69AR cells + 2 uM doxorubicin) was 14.4% (inactive). Further, the inhibition was -3.55% (inactive) in test [7] and -1.67% (inactive) in test [8].

For the molecule `COc1cccc(N2CCN(Cc3cccnc3)CC2)c1`, the viability was 81.5% in test [1]; 81.5% (inactive) in test [3]; 93% (inactive) in test [4]; 87.8% (inactive) in test [5]; 95.4% in test [6] (setting [9]); 87.8% in test [6] (setting [10]). Moreover, the Her2 level in test [2] is 97.5% (inactive). In addition, in test [6] (H69AR cells + 2 uM doxorubicin), the differential viability (reversal) is -7.62% (inactive). Also, the inhibition is -0.38% (inactive) in test [7] and 3.33% (inactive) in test [8].

With `O=C1CCCC(O)=C1C=Nc1ccc2c(c1)oc1ccccc12`, the viability is 102% in test [1]; 102% (inactive) in test [3]; 63.7% (inactive) in test [4]; 88.7% (inactive) in test [5]; 100% in test [6] (setting [9]); 88.7% in test [6] (setting [10]). In test [2], the Her2 level is 101% (inactive). For the same molecule, in test [6] (H69AR cells + 2 uM doxorubicin), the differential viability (reversal) was -11.3% (inactive). Further, the figures for the inhibition in test [7] and in test [8] were -5.87% (inactive) and 1.11% (inactive), respectively.

With `CCOc1ccc(-n2c(=O)cc(N3CCN(c4ccccc4)CC3)[nH]c2=O)cc1`, the viability in test [1] was 94%; in test [3] it was 94% (inactive); in test [4] it was 96.1% (inactive); in test [5], 103% (inactive); in test [6] (setting [9]), 95.6%; in test [6] (setting [10]), 103%. For the same molecule, the Her2 level in test [2] is 84% (inactive). For the same molecule, the differential viability (reversal) in test [6] (H69AR cells + 2 uM doxorubicin) is 7.43% (inactive). Also, the inhibition in test [7] is -6.13% (inactive); in test [8], 6.07% (inactive).

With `COc1ccc(C)cc1NC(=O)c1nc2nc(C)cc(C)n2n1`, the viability in test [1] is 86%; in test [3], 86% (inactive); in test [4], 73% (inactive); in test [5], 85.1% (inactive); in test [6] (setting [9]), 86.6%; in test [6] (setting [10]), 85.1%. In addition, the Her2 level in test [2] was 76% (inactive). Also, the differential viability (reversal) in test [6] (H69AR cells + 2 uM doxorubicin) was -1.54% (inactive). In addition, the inhibition was -6.13% (inactive) in test [7] and -1.11% (inactive) in test [8].

For `O=C(OCN1C(=O)c2ccccc2C1=O)c1ccc2c(=O)n3c(nc2c1)CCC3`, the viability in test [1] was 109%; in test [3], 109% (inactive); in test [4], 112% (inactive); in test [5], 96.7% (inactive); in test [6] (setting [9]), 97.2%; in test [6] (setting [10]), 96.7%. Besides, the Her2 level in test [2] is 85.5% (inactive). In test [6] (H69AR cells + 2 uM doxorubicin), the differential viability (reversal) was -0.565% (inactive). Further, the figures for the inhibition in test [7] and in test [8] were -4.73% (inactive) and 14.8% (inactive), respectively.

As to `COC(=O)c1ccc(C)c(NS(=O)(=O)c2ccc3c(c2)OCCO3)c1`, the viability in test [1] was 87.5%; in test [3], 87.5% (inactive); in test [4], 49.2% (inactive); in test [5] it was 35% (active); in test [6] (setting [9]), 72%; in test [6] (setting [10]), 35%. For the same molecule, the Her2 level in test [2] was 74% (inactive). Further, the differential viability (reversal) in test [6] (H69AR cells + 2 uM doxorubicin) is -37% (inactive). The inhibition is 1.54% (inactive) in test [7] and -3.67% (inactive) in test [8].
